Residues, ends and D or L forms follow the SMILES beside them.

The record followed here is ChEMBL document CHEMBL1137490, “Design, synthesis and cardioprotective effect of a new class of dual-acting agents: phenolic tetrahydro-beta-carboline RGD peptidomimetic conjugates” (Bioorg Med Chem, 2007).

Assay [1] has as its system PC-12. Put plainly: Scavenging activity against nitric oxide radical generation in rat PC12 cells assessed as cell survival by MTT assay. The class given is functional, cell-based. In a few lines: (§1)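 PC12 cells in DMEM with 10% heat-inactivated horse serum, 5% FBS, 1.0 mM pyruvate, penicillin/streptomycin, 37 °C, 5% CO2; seeded 20,000/well on poly-L-lysine, 24 h attachment. Pretreated 1 h with 12.5–200 µM. Insult: 2 mM SNP 2 h (NO), 1 mM H2O2 1 h, or 1 mM H2O2/30 µM Fe(II) 1 h (•OH). For SNP, fresh media then 14 h culture. Survival by MTT; EC50 (µM).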

The subject of assay [2] is Aorta. Put plainly: Scavenging activity against nitric oxide radical generation in Wistar rat aortic strips cells assessed as inhibition of acetylcholine-induced vasorelaxation at 1 umol/L. The class given is functional, tissue-based. Summed up:
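Rat aortic strips in 37 °C oxygenated (95% O2/5% CO2) Krebs, pH 7.4, on tension transducers. Precontracted with noradrenaline (final 10^-9 mol/L), washed, stabilized 30 min, recontracted; at peak, compound in water (final 10^-6 mol/L) or NS added, then ACh (final 10^-6 mol/L). Percent inhibition of ACh-induced relaxation recorded.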

Assay [3] deals with PC-12. Put plainly: Scavenging activity against […] generation in rat PC12 cells assessed as cell survival by MTT assay. The assay is classed as functional, cell-based. Summed up: as §1
The test system of assay [4] is PC-12. Put plainly: Scavenging activity against hydrogen peroxide radical generation in rat PC12 cells assessed as cell survival by MTT assay. The assay is classed as functional, cell-based. In a few lines: as §1
Assay [5] relates to Aorta. Put plainly: Scavenging activity against nitric oxide radical generation in Wistar rat aortic strips cells assessed as inhibition of acetylcholine-induced vasorelaxation at 0.1 umol/L.
The species entered for assay [6] is Rattus norvegicus. Put plainly: Antithrombotic effect in Wistar rat assessed as reduction in dry thrombus mass at 5 umol/L. The assay is classed as functional. Summed up: (§2)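 Male Wistar rats 250-300 g, sodium pentobarbital 80.0 mg/kg ip; arteriovenous shunt (polyethylene tube with weighed 6 cm thread, sodium heparin 50 IU/mL in NS) from right carotid to left jugular vein. Compound dissolved in NS just before use, kept on ice, injected via tube; NS vehicle. Blood flowed 15 min; wet thrombus weighed, dry weight after 2 weeks in desiccator.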

Assay [7] is filed under the species Rattus norvegicus. Put plainly: Antithrombotic effect in Wistar rat assessed as reduction in wet thrombus mass at 5 umol/L. The class given is functional. In a few lines:
as §2

Assay [8] concerns Aorta. Put plainly: Scavenging activity against nitric oxide radical generation in Wistar rat aortic strips cells assessed as inhibition of acetylcholine-induced vasorelaxation at 0.01 umol/L.
For assay [9], the species on record is Rattus norvegicus. Put plainly: Protective effect in ischemia reperfusion Wistar rat model assessed as malondialdehyde per mg of protein. The assay is classed as functional.
Assay [10] is filed under the species Rattus norvegicus. Put plainly: Protective effect in sham ischemia reperfusion Wistar rat model assessed as malondialdehyde per mg of protein. The class given is functional.
In assay [11] the test system is Rattus norvegicus. Put plainly: Reduction in infarct size in ischemia reperfusion Wistar rat model assessed as infarct size over risk zone at 10 mg/kg. Details: scale not given: the % may be the effect or the level left. The assay is classed as functional. In a few lines:
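Male Wistar rats 250-300 g, pentobarbital 80.0 mg/kg ip; left coronary artery occluded 30 min by snare, then 120 min reperfusion. Compound 10 mg/kg in DMSO–0.9% NaCl (1:103 v/v) infused transjugularly 15 min before occlusion. Ventricular 1 mm slices stained with 1% TTC 15 min at 37 °C, with Evans blue for area at risk; infarct/risk zone %, n = 8, mean ± SE, t-test.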

Consider `COc1cc(C2N[C@H](C(=O)O)Cc3c2[nH]c2ccccc32)cc(OC)c1O` (stereo partly drawn), for which the half-maximal effective concentration (EC50) in the assay with PC-12 [1] was 88.4 µM; with PC-12 [3], 85.9 µM; with PC-12 [4] it was 34.5 µM. The inhibition in the assay with Aorta [2] amounted to 81%; with Aorta [5], 55.3%; with Aorta [8], 10.8%. The Activity is listed as 8.03 mg in the assay filed under Rattus norvegicus [6] and 44.01 mg in the assay filed under Rattus norvegicus [7].

Turning to `COc1cc(C2N[C@H](C(=O)N[C@@H](CCCNC(=N)N)C(=O)NNCC(=O)N[C@H](CC(=O)O)C(=O)N[C@H](C(=O)O)C(C)C)Cc3c2[nH]c2ccccc32)cc(OC)c1O` (stereo partly drawn), the figures for the inhibition with Aorta [2], in the assay with Aorta [5] and in the assay on Aorta [8] were 95.8%, 71% and 14.1%, respectively.

Consider `COc1cc(C2N[C@H](C(=O)N[C@@H](CCCNC(=N)N)C(=O)NNCC(=O)N[C@@H](CC(=O)O)C(=O)N[C@H](C(=O)O)C(C)C)Cc3c2[nH]c2ccccc32)cc(OC)c1O` (stereo partly drawn) [listing 1 of 2 here], for which the EC50 in the assay on PC-12 [1] is 91.2 µM; with PC-12 [3] it was 90.3 µM; in the assay on PC-12 [4] it was 41.2 µM.

For `CC(C)[C@H](NC(=O)[C@H](CC(=O)O)NC(=O)CNC(=O)CN(N)CCCNC(=N)N)C(=O)O`, the figures for the Activity in the assay listed under Rattus norvegicus [6] and in the assay filed under Rattus norvegicus [7] were 4.39 mg and 27.04 mg, respectively.

Consider `CC(C)[C@H](NC(=O)CN(CC(=O)O)NC(=O)CNC(=O)[C@@H](N)CCCNC(=N)N)C(=O)O`, for which the figures for the Activity in the assay filed under Rattus norvegicus [6] and in the assay filed under Rattus norvegicus [7] were 7.83 mg and 41.8 mg, respectively.

Turning to `COc1cc(C2N[C@H](C(=O)NN(CCCNC(=N)N)CC(=O)NCC(=O)N[C@@H](CC(=O)O)C(=O)N[C@H](C(=O)O)C(C)C)Cc3c2[nH]c2ccccc32)cc(OC)c1O` (stereo partly drawn) [listing 1 of 2 here], the EC50 amounted to 96.5 µM with PC-12 [1], 95.1 µM in the assay on PC-12 [3] and 75.4 µM in the assay with PC-12 [4].

As to `CC(C)[C@H](NC(=O)[C@H](CC(=O)O)NC(=O)CNC(=O)[C@@H](N)CCCNC(=N)N)C(=O)O` (H-RGDV-OH), the Activity in the assay listed under Rattus norvegicus [6] is 6.78 mg; in the assay listed under Rattus norvegicus [7], 35.75 mg.

Turning to `COc1cc(C2N[C@H](C(=O)NN(CCCNC(=N)N)CC(=O)NCC(=O)N[C@@H](CC(=O)O)C(=O)N[C@H](C(=O)O)C(C)C)Cc3c2[nH]c2ccccc32)cc(OC)c1O` (stereo partly drawn) [listing 2 of 2 here], the Activity in the assay filed under Rattus norvegicus [9] turned out to be 2.91 nmol/mg; in the assay listed under Rattus norvegicus [10] it was 2.52 nmol/mg; in the assay listed under Rattus norvegicus [6], 2.23 mg; in the assay filed under Rattus norvegicus [7] it was 21.05 mg; in the assay on Rattus norvegicus [11], 35%.

Turning to `COc1cc(C2N[C@H](C(=O)NN(CCCNC(=N)N)CC(=O)NCC(=O)N[C@H](CC(=O)O)C(=O)N[C@H](C(=O)O)C(C)C)Cc3c2[nH]c2ccccc32)cc(OC)c1O` (stereo partly drawn), the figures for the inhibition in the assay on Aorta [2], in the assay with Aorta [5] and in the assay on Aorta [8] were 97.2%, 75.3% and 28.3%, respectively.

Take `COc1cc(C2N[C@H](C(=O)N[C@@H](CCCNC(=N)N)C(=O)NCC(=O)NN(CC(=O)O)CC(=O)N[C@H](C(=O)O)C(C)C)Cc3c2[nH]c2ccccc32)cc(OC)c1O` (stereo partly drawn): the EC50 in the assay with PC-12 [1] is 90.2 µM; in the assay with PC-12 [3] it was 93.2 µM; with PC-12 [4], 45.7 µM. Moreover, the inhibition in the assay with Aorta [2] was found to be 90.1%; in the assay with Aorta [5], 63.7%; in the assay on Aorta [8], 13%. In addition, the Activity is 4.85 mg in the assay listed under Rattus norvegicus [6] and 25.46 mg in the assay listed under Rattus norvegicus [7].

Turning to `COc1cc(C2N[C@H](C(=O)N[C@@H](CCCNC(=N)N)C(=O)NNCC(=O)N[C@@H](CC(=O)O)C(=O)N[C@H](C(=O)O)C(C)C)Cc3c2[nH]c2ccccc32)cc(OC)c1O` (stereo partly drawn) [listing 2 of 2 here], the Activity turned out to be 3.79 mg in the assay filed under Rattus norvegicus [6] and 24.54 mg in the assay listed under Rattus norvegicus [7].

Take `CC(C)[C@H](NC(=O)[C@H](CC(=O)O)NC(=O)CNNC(=O)[C@@H](N)CCCNC(=N)N)C(=O)O`: the results for the Activity in the assay listed under Rattus norvegicus [6] and in the assay filed under Rattus norvegicus [7] were 7.05 mg and 34.98 mg, respectively.
